# Measurements taken from ChEMBL document CHEMBL4177526, “Discovery and structure activity relationship of the first potent cryptosporidium FIKK kinase inhibitor” (Bioorg Med Chem, 2017).
# Active and inactive are the calls of the source. The rule behind the calls is not given here.
# How the values were obtained:
# [1] = Inhibition of recombinant Cryptosporidium parvum FIKK using RRRAPSFYRK peptide as substrate by NADH coupled LDH-PK ATPase assay
# [2] = Inhibition of Cryptosporidium parvum CDPK1 using PLARTLSVAGLPGKK peptide as substrate by NADH coupled LDH-PK ATPase assay
# Procedure, shortened: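 NADH-coupled LDH-PK ATPase read-out with 1.2 nM recombinant CpCDPK1, 0.25 mM ATP, 0.1 mM Syntide 2.0 peptide and 2 mM CaCl2. Inhibitors were made as 10 mM DMSO stocks and tested in 2-fold serial dilutions. IC50 is the average of triplicate experiments.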
# Cryptosporidium parvum [3] = experiment: Inhibition of recombinant Cryptosporidium parvum FIKK assessed as change in melting temperature at 50 uM by differential static light scattering method
# [4] = target: Calcium/calmodulin-dependent protein kinase with a kinase domain and 4 calmodulin like EF hands (Cryptosporidium parvum (strain Iowa II)) (UniProt Q5CYL9); experiment: Inhibition of Cryptosporidium parvum Iowa II calcium/calmodulin-dependent protein kinase with a kinase domain and 4 calmodulin like EF hands assessed as change in melting temperature by DSLS method
# [5] = target: Calcium-dependent protein kinase 2 (Cryptosporidium parvum) (UniProt Q6S4V9); experiment: Inhibition of Cryptosporidium parvum calcium-dependent protein kinase 2 assessed as change in melting temperature by DSLS method
# Calcium-dependent protein kinase 2 (Cryptosporidium parvum), sequence (Q6S4V9 as listed by the source): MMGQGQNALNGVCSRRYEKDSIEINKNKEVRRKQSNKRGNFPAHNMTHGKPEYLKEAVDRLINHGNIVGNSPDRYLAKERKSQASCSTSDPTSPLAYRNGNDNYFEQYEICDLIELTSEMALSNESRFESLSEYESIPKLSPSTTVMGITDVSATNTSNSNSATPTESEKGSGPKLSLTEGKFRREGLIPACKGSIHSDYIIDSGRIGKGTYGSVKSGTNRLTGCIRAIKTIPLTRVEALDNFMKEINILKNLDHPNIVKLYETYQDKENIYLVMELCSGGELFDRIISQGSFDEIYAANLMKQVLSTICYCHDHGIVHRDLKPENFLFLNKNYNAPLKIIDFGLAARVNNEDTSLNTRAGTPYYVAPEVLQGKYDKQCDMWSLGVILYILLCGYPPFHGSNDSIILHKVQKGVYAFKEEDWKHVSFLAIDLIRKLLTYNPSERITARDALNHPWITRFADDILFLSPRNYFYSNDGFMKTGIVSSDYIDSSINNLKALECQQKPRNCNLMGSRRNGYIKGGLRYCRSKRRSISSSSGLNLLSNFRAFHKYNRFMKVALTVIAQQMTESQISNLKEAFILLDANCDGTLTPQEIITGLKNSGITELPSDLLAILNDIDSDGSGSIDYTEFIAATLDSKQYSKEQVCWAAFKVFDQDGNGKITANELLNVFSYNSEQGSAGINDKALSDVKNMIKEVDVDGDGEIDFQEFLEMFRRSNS
# [6] = target: Cgd5_820 protein (Cryptosporidium parvum) (UniProt F0X4H1); experiment: Inhibition of Cryptosporidium parvum calcium/calmodulin dependent protein kinase with a kinase domain and 4 calmodulin like EF hands assessed as change in melting temperature by DSLS method
# Cgd5_820 protein (Cryptosporidium parvum), sequence (F0X4H1 as listed by the source): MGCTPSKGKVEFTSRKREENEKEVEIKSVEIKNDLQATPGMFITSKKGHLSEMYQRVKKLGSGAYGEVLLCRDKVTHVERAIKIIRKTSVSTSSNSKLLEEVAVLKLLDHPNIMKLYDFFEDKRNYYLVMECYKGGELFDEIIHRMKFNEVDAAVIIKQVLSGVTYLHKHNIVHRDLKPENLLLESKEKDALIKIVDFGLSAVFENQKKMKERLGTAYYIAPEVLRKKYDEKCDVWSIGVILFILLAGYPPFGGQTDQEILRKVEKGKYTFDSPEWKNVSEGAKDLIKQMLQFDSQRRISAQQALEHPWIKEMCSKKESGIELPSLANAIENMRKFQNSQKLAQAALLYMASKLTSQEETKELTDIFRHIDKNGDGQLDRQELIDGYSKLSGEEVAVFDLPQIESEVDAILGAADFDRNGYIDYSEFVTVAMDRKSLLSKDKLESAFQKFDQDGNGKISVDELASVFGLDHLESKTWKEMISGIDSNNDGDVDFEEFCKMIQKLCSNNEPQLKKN
# [7] = target: Calcium/calmodulin-dependent protein kinase with a kinase domain and 2 calmodulin-like EF hands (Cryptosporidium parvum (strain Iowa II)) (UniProt Q5CZ29); experiment: Inhibition of Cryptosporidium parvum Iowa II calcium/calmodulin-dependent protein kinase with a kinase domain and 2 calmodulin-like EF hands assessed as change in melting temperature by DSLS method
# Cryptosporidium parvum [8] = experiment: Inhibition of Cryptosporidium parvum CDPK6 assessed as change in melting temperature by DSLS method
# [9] = tested on: Cryptosporidium parvum Iowa II; experiment: Inhibition of Cryptosporidium parvum Iowa II cyclin-dependent kinase 3 assessed as change in melting temperature by DSLS method
# [10] = target: Cell division control protein 28, putative (Cryptosporidium parvum (strain Iowa II)) (UniProt A3FPL9); experiment: Inhibition of Cryptosporidium parvum Iowa II cell division control protein 28 assessed as change in melting temperature by DSLS method
# Cell division control protein 28, putative (Cryptosporidium parvum (strain Iowa II)), sequence (A3FPL9 as listed by the source): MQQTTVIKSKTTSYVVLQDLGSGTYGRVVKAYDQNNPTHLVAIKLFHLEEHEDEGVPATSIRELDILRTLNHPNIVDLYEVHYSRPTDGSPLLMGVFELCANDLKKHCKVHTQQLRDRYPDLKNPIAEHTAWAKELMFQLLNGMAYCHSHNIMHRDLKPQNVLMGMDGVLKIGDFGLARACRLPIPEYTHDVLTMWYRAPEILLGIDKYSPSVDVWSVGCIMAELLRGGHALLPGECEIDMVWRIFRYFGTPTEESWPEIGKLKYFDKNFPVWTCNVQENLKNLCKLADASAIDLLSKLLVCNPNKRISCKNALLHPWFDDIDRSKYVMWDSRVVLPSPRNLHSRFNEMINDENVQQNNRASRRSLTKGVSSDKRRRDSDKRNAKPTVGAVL
# [11] = tested on: Cryptosporidium parvum Iowa II; experiment: Inhibition of Cryptosporidium parvum Iowa II glycogen synthase kinase assessed as change in melting temperature by DSLS method
# [12] = tested on: Cryptosporidium parvum Iowa II; experiment: Inhibition of Cryptosporidium parvum Iowa II Serine/threonine-protein kinase Nek2 assessed as change in melting temperature by DSLS method
# [13] = target: Mitogen-activated protein kinase (Cryptosporidium parvum (strain Iowa II)) (UniProt A3FQ79); experiment: Inhibition of Cryptosporidium parvum Iowa II mitogen-activated protein kinase assessed as change in melting temperature by DSLS method
# [14] = tested on: Cryptosporidium parvum Iowa II; experiment: Inhibition of Cryptosporidium parvum Iowa II calcium/calmodulin-dependent protein kinase assessed as change in melting temperature by DSLS method
# [15] = target: Calcium/calmodulin-dependent protein kinase with a kinase domain and 4 calmodulin like EF hands (Cryptosporidium parvum (strain Iowa II), UniProt Q5CYL9); experiment: Inhibition of Cryptosporidium parvum Iowa II calcium/calmodulin-dependent protein kinase with a kinase domain and 4 calmodulin like EF hands
# [16] = target: Calcium-dependent protein kinase 2 (Cryptosporidium parvum, UniProt Q6S4V9); experiment: Inhibition of Cryptosporidium parvum calcium-dependent protein kinase 2
# Calcium-dependent protein kinase 2, sequence (Q6S4V9 whole entry, the tested form may be a part): as the sequence (Q6S4V9 as listed by the source) above
# Cgd5_820 protein = Cgd5_820 protein (Cryptosporidium parvum, UniProt F0X4H1); experiment: Inhibition of Cryptosporidium parvum calcium/calmodulin dependent protein kinase with a kinase domain and 4 calmodulin like EF hands
# Cgd5_820 protein, sequence (F0X4H1 whole entry, the tested form may be a part): as the sequence (F0X4H1 as listed by the source) above
# [17] = target: Calcium/calmodulin-dependent protein kinase with a kinase domain and 2 calmodulin-like EF hands (Cryptosporidium parvum (strain Iowa II), UniProt Q5CZ29); experiment: Inhibition of Cryptosporidium parvum Iowa II calcium/calmodulin-dependent protein kinase with a kinase domain and 2 calmodulin-like EF hands
# [18] = Inhibition of Cryptosporidium parvum CDPK6
# [19] = Inhibition of Cryptosporidium parvum Iowa II cyclin-dependent kinase 3
# [20] = target: Cell division control protein 28, putative (Cryptosporidium parvum (strain Iowa II), UniProt A3FPL9); experiment: Inhibition of Cryptosporidium parvum Iowa II cell division control protein 28
# Cell division control protein 28, putative, sequence (A3FPL9 whole entry): as the sequence (A3FPL9 as listed by the source) above
# [21] = Inhibition of Cryptosporidium parvum Iowa II glycogen synthase kinase
# [22] = Inhibition of Cryptosporidium parvum Iowa II serine/threonine-protein kinase Nek2
# [23] = target: Mitogen-activated protein kinase (Cryptosporidium parvum (strain Iowa II), UniProt A3FQ79); experiment: Inhibition of Cryptosporidium parvum Iowa II mitogen-activated protein kinase
# [24] = Inhibition of Cryptosporidium parvum Iowa II ser/Thr protein kinase FIKK
# [25] = Inhibition of Cryptosporidium parvum Iowa II calcium/calmodulin-dependent protein kinase
# [26] = target: Vascular endothelial growth factor receptor 2 (Homo sapiens) (UniProt P35968); experiment: Inhibition of human KDR at 100 nM relative to control
# Vascular endothelial growth factor receptor 2 (Homo sapiens), sequence (P35968 whole entry): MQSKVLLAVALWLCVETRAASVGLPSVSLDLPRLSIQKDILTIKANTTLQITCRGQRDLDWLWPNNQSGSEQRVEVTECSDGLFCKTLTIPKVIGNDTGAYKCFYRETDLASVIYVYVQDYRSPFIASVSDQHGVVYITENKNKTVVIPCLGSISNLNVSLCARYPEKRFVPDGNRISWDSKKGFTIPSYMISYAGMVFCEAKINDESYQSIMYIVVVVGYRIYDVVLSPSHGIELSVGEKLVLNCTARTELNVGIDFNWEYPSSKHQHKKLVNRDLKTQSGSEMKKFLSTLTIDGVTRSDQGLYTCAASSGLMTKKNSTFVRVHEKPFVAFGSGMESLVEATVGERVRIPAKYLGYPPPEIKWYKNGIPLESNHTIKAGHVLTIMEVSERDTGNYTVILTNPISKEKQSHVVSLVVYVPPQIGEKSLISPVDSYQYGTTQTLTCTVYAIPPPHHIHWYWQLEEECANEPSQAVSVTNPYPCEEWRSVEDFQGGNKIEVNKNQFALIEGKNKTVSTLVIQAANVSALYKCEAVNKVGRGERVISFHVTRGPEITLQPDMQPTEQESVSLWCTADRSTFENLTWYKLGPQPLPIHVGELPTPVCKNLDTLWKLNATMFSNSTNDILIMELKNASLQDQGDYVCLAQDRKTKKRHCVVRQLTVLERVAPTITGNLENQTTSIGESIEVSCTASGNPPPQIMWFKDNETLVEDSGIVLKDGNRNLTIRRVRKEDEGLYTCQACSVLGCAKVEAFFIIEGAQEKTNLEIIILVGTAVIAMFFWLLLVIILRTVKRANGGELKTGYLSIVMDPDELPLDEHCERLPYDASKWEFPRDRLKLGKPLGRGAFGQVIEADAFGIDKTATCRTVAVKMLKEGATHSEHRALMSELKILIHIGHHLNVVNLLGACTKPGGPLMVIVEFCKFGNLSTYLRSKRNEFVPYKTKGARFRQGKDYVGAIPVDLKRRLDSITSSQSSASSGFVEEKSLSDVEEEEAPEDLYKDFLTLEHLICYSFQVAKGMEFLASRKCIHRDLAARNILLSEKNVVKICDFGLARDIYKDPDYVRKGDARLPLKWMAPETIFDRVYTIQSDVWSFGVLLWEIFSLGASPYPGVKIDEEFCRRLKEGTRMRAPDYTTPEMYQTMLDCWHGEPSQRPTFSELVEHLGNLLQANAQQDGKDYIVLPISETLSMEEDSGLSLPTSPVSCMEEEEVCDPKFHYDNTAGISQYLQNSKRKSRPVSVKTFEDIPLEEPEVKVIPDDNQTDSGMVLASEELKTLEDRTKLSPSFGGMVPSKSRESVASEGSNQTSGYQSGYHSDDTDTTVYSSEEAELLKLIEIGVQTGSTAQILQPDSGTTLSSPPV
# [27] = target: Vascular endothelial growth factor receptor 2 (Homo sapiens) (UniProt P35968); experiment: Inhibition of human KDR at 1 uM relative to control
# [28] = target: Mitogen-activated protein kinase kinase kinase kinase 4 (Homo sapiens) (UniProt O95819); experiment: Inhibition of human MAP4K4 at 1 uM relative to control
# [29] = target: Mitogen-activated protein kinase 14 (Homo sapiens) (UniProt Q16539); experiment: Inhibition of human p38alpha at 1 uM relative to control
# Mitogen-activated protein kinase 14 (Homo sapiens), sequence (Q16539 whole entry): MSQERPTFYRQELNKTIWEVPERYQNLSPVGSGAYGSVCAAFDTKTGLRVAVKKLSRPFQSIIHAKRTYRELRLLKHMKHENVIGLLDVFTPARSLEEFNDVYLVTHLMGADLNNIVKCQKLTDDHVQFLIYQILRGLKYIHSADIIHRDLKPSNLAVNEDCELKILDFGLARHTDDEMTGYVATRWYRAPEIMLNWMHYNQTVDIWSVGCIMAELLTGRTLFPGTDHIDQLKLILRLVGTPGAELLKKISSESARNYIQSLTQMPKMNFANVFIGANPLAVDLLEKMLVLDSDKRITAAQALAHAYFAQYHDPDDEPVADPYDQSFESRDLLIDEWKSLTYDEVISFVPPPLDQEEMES
# Cryptosporidium parvum [30] = experiment: Inhibition of Cryptosporidium parvum CDPK1 assessed as increase in thermal stabilization
# Cryptosporidium parvum [31] = experiment: Antiparasitic activity against Cryptosporidium parvum Iowa oocysts infected in human HCT8 cells pretreated prior to infection measured after 48 hrs by fluorescein labeled Vicia villosa lectin/Hoechst 33258 staining based epifluorescence microscopic analysis; type: functional, organism-based; details: Cryptosporidium parvum, Iowa, HCT-8; read-out: EC50
# Procedure, shortened: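 HCT-8 cells grown in RPMI-1640 with 10% heat-inactivated FBS and penicillin. Three-fold compound dilutions in culture medium were added to confluent cells before about 5500 excysted C. parvum Iowa oocysts per well. After 48 h, cells were fixed with 4% paraformaldehyde and permeabilized. Vacuoles were stained with fluorescein-Vicia villosa lectin (1.33 µg/mL, 1 h, 37 °C) and nuclei with Hoechst 33258, then imaged by epifluorescence microscopy.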
# [32] = Ratio of EC50 for antiparasitic activity against Cryptosporidium parvum Iowa oocysts infected in human HCT8 cells to IC50 for recombinant Cryptosporidium parvum FIKK; type: functional, cell-based
# [33] = Ratio of EC50 for antiparasitic activity against Cryptosporidium parvum Iowa oocysts infected in human HCT8 cells to IC50 for Cryptosporidium parvum CDPK1; type: functional
# [34] = Permeability in human Caco2 cells; type: ADME, cell-based; details: Caco-2, read-out: permeability
# [35] = Efflux ratio of permeability in human Caco2 cells; type: ADME, cell-based; details: Caco-2
structure (smiles),measurement,setting,value
Nc1nc(-c2ccc(F)cc2)c(-c2ccc3ncccc3n2)s1 [GW785804X],IC50,[1],0.22 µM
same,IC50,[2],0.22 µM
same,ΔTm,Cryptosporidium parvum [3],4.7 °C
Nc1nc(-c2cccc(Cl)c2)c(-c2ccc3ncccc3n2)s1 [GW780159X],IC50,[1],0.003 µM
same,IC50,[2],0.084 µM
same,ΔTm,[4],< 2 °C
same,ΔTm,[5],< 2 °C
same,ΔTm,[6],< 2 °C
same,ΔTm,[7],< 2 °C
same,ΔTm,Cryptosporidium parvum [8],< 2 °C
same,ΔTm,[9],< 2 °C
same,ΔTm,[10],< 2 °C
same,ΔTm,[11],< 2 °C
same,ΔTm,[12],< 2 °C
same,ΔTm,[13],< 2 °C
same,ΔTm,[14],< 2 °C
same,IC50,[15],> 10 µM
same,IC50,[16],> 10 µM
same,IC50,Cgd5_820 protein,> 10 µM
same,IC50,[17],> 10 µM
same,IC50,[18],> 10 µM
same,IC50,[19],> 10 µM
same,IC50,[20],> 10 µM
same,IC50,[21],> 10 µM
same,IC50,[22],> 10 µM
same,IC50,[23],> 10 µM
same,IC50,[24],0.003 µM
same,IC50,[25],> 10 µM
same,inhibition,[26],33%
same,inhibition,[27],67%
same,inhibition,[28],60%
same,inhibition,[29],50%
same,inhibition,Cryptosporidium parvum [30],Active
same,ΔTm,Cryptosporidium parvum [3],5.1 °C
same,EC50,Cryptosporidium parvum [31],5.5 µM
same,Ratio,[32],1840
same,Ratio,[33],66
CNc1nc(-c2cccc(Cl)c2)c(-c2ccc3ncccc3n2)s1,IC50,[1],3.6 µM
same,IC50,[2],1.51 µM
Nc1nc(-c2ccc(F)c(Cl)c2)c(-c2ccc3ncccc3n2)s1,IC50,[1],0.025 µM
same,IC50,[2],0.45 µM
same,ΔTm,Cryptosporidium parvum [3],3.6 °C
Nc1nc(-c2ccc(Cl)cc2)c(-c2ccc3ncccc3n2)s1,IC50,[1],3.26 µM
same,IC50,[2],0.375 µM
Nc1nc(-c2cccc(F)c2)c(-c2ccc3ncccc3n2)s1,IC50,[1],0.22 µM
same,IC50,[2],0.21 µM
same,ΔTm,Cryptosporidium parvum [3],4.9 °C
same,EC50,Cryptosporidium parvum [31],1.3 µM
same,Ratio,[32],6
same,Ratio,[33],6
same,Papp,[34],16 ×10⁻⁶ cm/s
same,efflux ratio,[35],< 1
N#Cc1cccc(-c2nc(N)sc2-c2ccc3ncccc3n2)c1,IC50,[1],4.1 µM
same,IC50,[2],1.5 µM
CCc1cccc(-c2nc(N)sc2-c2ccc3ncccc3n2)c1,IC50,[1],> 10 µM
same,IC50,[2],0.074 µM
CC(=O)Nc1nc(-c2cccc(Cl)c2)c(-c2ccc3ncccc3n2)s1,IC50,[1],> 10 µM
same,IC50,[2],0.33 µM
CC(C)c1cccc(-c2nc(N)sc2-c2ccc3ncccc3n2)c1,IC50,[1],> 10 µM
same,IC50,[2],> 10 µM
same,ΔTm,Cryptosporidium parvum [3],1 °C
